In ChEMBL document CHEMBL1799976, “Neurosteroid analogues. 15. A comparative study of the anesthetic and GABAergic actions of alphaxalone, Δ16-alphaxalone and their corresponding 17-carbonitrile analogues” (Bioorg Med Chem Lett, 2010):
Calls of active or inactive are those of the source. No cut-off for these calls is given here.

How the values were obtained:
Oocyte [1] = assay: Modulation of rat GABA-A alpha1beta2gamma2L receptor expressed in Xenopus oocytes assessed as increase of GABA-induced chloride current at 0.1 uM by two electrode voltage-clamp method relative to control; assay type: cell-based
Procedure, shortened: (§1)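 Two-electrode recording of GABA currents in Xenopus oocytes expressing rat α1β2γ2L GABA-A receptors. The control current was evoked with 2 μM GABA, then compound was co-applied at 0.1, 1 or 10 μM. Each value is the current with compound divided by the current without it, from at least four oocytes (SEM, N ≥ 4).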

Oocyte [2] = assay: Modulation of rat GABA-A alpha1beta2gamma2L receptor expressed in Xenopus oocytes assessed as increase of GABA-induced chloride current at 1 uM by two electrode voltage-clamp method relative to control; assay type: cell-based; procedure, shortened: as §1
Oocyte [3] = assay: Modulation of rat GABA-A alpha1beta2gamma2L receptor expressed in Xenopus oocytes assessed as increase of GABA-induced chloride current at 10 uM by two electrode voltage-clamp method relative to control; assay type: cell-based; procedure, shortened: as §1
Oocyte [4] = assay: Modulation of rat GABA-A alpha1beta2gamma2L receptor expressed in Xenopus oocytes assessed as increase of chloride current at 10 uM by two electrode voltage-clamp method relative to GABA; assay type: cell-based
Procedure, shortened: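 Direct gating test on oocytes expressing rat α1β2γ2L GABA-A receptors. Compound was applied alone at 10 μM with no GABA. The current is expressed as compound-only current divided by the current to 2 μM GABA, from at least four oocytes (SEM).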

Xenopus laevis [5] = assay: Anesthetic effect on prelimb-bud stage of Xenopus laevis tadpole assessed as loss of righting reflex; assay type: functional, organism-based
Procedure, shortened: (§2)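 Behavioural reflex end points in tadpoles, with 10 animals at each of five or more concentrations. The highest concentration tested was 10 μM, and "none" means no reflex was lost at that level. EC50 was taken for each reflex, with error given as standard error of the mean.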

Xenopus laevis [6] = assay: Anesthetic effect on prelimb-bud stage of Xenopus laevis tadpole assessed as loss of swimming reflex at 10 uM; assay type: functional, organism-based
Procedure, shortened: (§3)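 Swimming-reflex scoring in tadpoles at single bath concentrations of 3 μM and 10 μM. Results are reported as whether the tadpoles kept or lost the reflex at each concentration.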

[7] = Displacement of [35S]TBPS from GABA-A receptor picrotoxin binding site in rat brain cortical membranes after 2 hrs by scintillation counting; assay type: cell membranes, Membrane
Xenopus laevis [8] = assay: Anesthetic effect on prelimb-bud stage of Xenopus laevis tadpole assessed as loss of swimming reflex; assay type: functional, organism-based; procedure, shortened: as §2
Xenopus laevis [9] = assay: Anesthetic effect on prelimb-bud stage of Xenopus laevis tadpole assessed as loss of swimming reflex at 3 uM; assay type: functional, organism-based; procedure, shortened: as §3
Oocyte [10] = assay: Modulation of rat GABA-A alpha1beta2gamma2L receptor expressed in Xenopus oocytes assessed as increase of GABA-induced chloride current by two electrode voltage-clamp method relative to control; assay type: cell-based; procedure, shortened: as §1

SMILES	fold change (FC) (Oocyte [1])	fold change (FC) (Oocyte [2])	fold change (FC) (Oocyte [3])	fold change (FC) (Oocyte [4])	EC50 (Xenopus laevis [5]) [µM]	Activity (Xenopus laevis [6])	IC50 [7] [µM]	EC50 (Xenopus laevis [8]) [µM]	Activity (Xenopus laevis [9])	Activity (Oocyte [10])
CC(=O)C1=CC[C@H]2[C@@H]3CC[C@H]4C[C@H](O)CC[C@]4(C)[C@H]3C(=O)C[C@]12C	0.94	0.97	1.87	0.08	> 10	inactive	2.22			
C[C@]12CC[C@@H](O)C[C@@H]1CC[C@@H]1[C@@H]2C(=O)C[C@]2(C)C(C#N)=CC[C@@H]12	1.49	4.07	23.8	0.21	1.04	Active	0.361	5.48	inactive	
CC(=O)[C@H]1CC[C@H]2[C@@H]3CC[C@H]4C[C@H](O)CC[C@]4(C)[C@H]3C(=O)C[C@]12C [ALFAXALONE]	2.91	4.7	19.6	0.11	1.12	Active		5.48	inactive	Dose-dependent effect
C[C@]12CC[C@@H](O)C[C@@H]1CC[C@H]1[C@@H]3CC[C@H](C#N)[C@@]3(C)CC(=O)[C@@H]12	1.12	4.59	21.1	0.14	0.72	Active	0.19	5.48	inactive	
